The source made the active and inactive calls. The rule behind the calls is not given here.
What was measured:
Mus musculus [1] = assay: Anticonvulsant activity in ip dosed albino mouse assessed as protection against scPTZ-induced seizures after 0.5 hrs; type: functional
In short: (§1)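 Male albino mice (20-25 g) given test compounds i.p., suspended in 30% PEG 200, at 0.01 ml/g body weight, at 30, 100 and 300 mg/kg to 1–6 animals. Seizure protection checked 0.5 h and 4 h after dosing. Value is the minimal dose protecting 50% or more of animals.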

[2] = Neurotoxicity against ip dosed albino mouse assessed as inability of animal to maintain equilibrium on rod for 1 min after 0.5 hrs by rotarod test; settings: in vivo
Mus musculus [3] = assay: Anticonvulsant activity in ip dosed albino mouse assessed as protection against MES-induced seizures after 0.5 hrs; type: functional; in short: as §1
[4] = Neurotoxicity against ip dosed albino mouse assessed as inability of animal to maintain equilibrium on rod for 1 min after 4 hrs by rotarod test; settings: in vivo
Mus musculus [5] = assay: Reduction of immobility time in albino Swiss mouse at 100 mg/kg, ip pretreated for 1 hrs by forced swimming test; type: functional; settings: route intraperitoneal
Mus musculus [6] = assay: Anticonvulsant activity in ip dosed albino mouse assessed as protection against scPTZ-induced seizures after 4 hrs; type: functional; in short: as §1
Mus musculus [7] = assay: Anticonvulsant activity in ip dosed albino mouse assessed as protection against MES-induced seizures after 4 hrs; type: functional; in short: as §1

| SMILES | ED50 (Mus musculus [1]) [mg/kg] | TD50 at 0.5 h [2] [mg/kg] | ED50 (Mus musculus [3]) [mg/kg] | TD50 at 4 h [4] [mg/kg] | Time (Mus musculus [5]) [s] | ED50 (Mus musculus [6]) | ED50 (Mus musculus [7]) |
| --- | --- | --- | --- | --- | --- | --- | --- |
| COc1ccc(/C=C2/N=C(c3ccccc3)N(C(=O)c3ccc(C)cc3)NC2=O)cc1 | 30 | 300 | 100 | 300 | 151.5 | 30 mg/kg | 100 mg/kg |
| Cc1ccc(/C=C2/N=C(c3ccccc3)N(C(=O)COc3ccccc3)NC2=O)cc1 | 300 | – | 300 | – | – | inactive | 300 mg/kg |
| Cc1ccc(/C=C2/N=C(c3ccccc3)N(C(=O)c3ccc(C)cc3)NC2=O)cc1 | 30 | 300 | 100 | – | 145.83 | 30 mg/kg | 100 mg/kg |
| CCCC(CCC)C(=O)[O-].[Na+] [VALPROATE SODIUM] | 300 | – | – | – | – | inactive | – |
| O=C1NC(=O)C(c2ccccc2)(c2ccccc2)N1 [PHENYTOIN] | – | – | 30 | – | – | – | 30 mg/kg |
| Cc1ccc(C(=O)N2NC(=O)/C(=C\c3ccc(O)cc3)N=C2c2ccccc2)cc1 | 100 | – | 30 | – | 147.33 | 300 mg/kg | 100 mg/kg |
| O=C1NN(C(=O)c2ccc(F)cc2)C(c2ccccc2)=N/C1=C/c1ccc(O)cc1 | 300 | – | 300 | – | – | inactive | inactive |
| NC(=O)N1c2ccccc2C=Cc2ccccc21 [CARBAMAZEPINE] | – | – | – | – | 169 | – | – |
| Cc1ccc(/C=C2/N=C(c3ccccc3)N(C(=O)c3ccc(Cl)cc3)NC2=O)cc1 | 100 | – | 100 | – | – | 100 mg/kg | 300 mg/kg |
| O=C1NN(C(=O)c2ccccc2Cl)C(c2ccccc2)=N/C1=C/c1ccccc1Cl | 30 | 300 | 30 | 300 | 148.17 | 100 mg/kg | 30 mg/kg |
| O=C1NN(C(=O)c2ccc(Cl)cc2)C(c2ccccc2)=N/C1=C/c1ccccc1 | 100 | 300 | 100 | 300 | – | 300 mg/kg | 300 mg/kg |
| Cc1ccc(/C=C2/N=C(c3ccccc3)N(C(=O)Cc3ccc(Cl)cc3)NC2=O)cc1 | 100 | 300 | 100 | 300 | – | 300 mg/kg | 300 mg/kg |
| COc1ccc(/C=C2/N=C(c3ccccc3)N(C(=O)c3ccc(Cl)cc3)NC2=O)cc1 | 100 | 300 | 100 | 300 | – | 300 mg/kg | inactive |
